Paper PMC3461514 (The Journal of Cell Biology, 2012)
Blank lines part the entries; values can stand above or below the substance they belong to. Ends that are not written are not given here.

Assays:
zebrafish embryos = test: Zebrafish dilated heart phenotype after San MO and cRNA coinjection; type: in vivo, Danio rerio (zebrafish); settings: 1 ng MO injected alone at one-cell stage, scored at 48 hpf
KRIT1 FERM domain = KRIT1 FERM domain (Homo sapiens, UniProt O00522); type: binding; settings: GFP-KRIT1 F123 from HEK293 cell lysates, immunoblot
HUVEC = test: Immunofluorescence localization of HA-KRIT1 at EC-cell junctions; type: cell-based, human; settings: HA-tagged KRIT1 transfected HUVECs, 24 h, colocalization with VE-cadherin
Procedure, shortened: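 HUVECs in supplemented EC medium, nucleofected with HA-KRIT1 WT or L717,721A, plated on fibronectin-coated coverslips at ~90% confluence, grown 24 h; fixed 3.7% PFA 30 min, 0.2% Triton X-100 5 min, 10% goat serum block 1 h; mouse anti-HA plus rabbit anti-VE-cadherin 3 h RT, Alexa 488/568 secondaries 1 h; spinning-disk confocal, 40× oil, z-slices; ≥3 independent experiments.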

HUVECs = test: Myosin light chain phosphorylation; type: cell-based, human; settings: siRNA-resistant KRIT1 coexpressed with anti-KRIT1 siRNA in HUVECs, immunoblot
Procedure, shortened: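 HUVECs were kept in supplemented EC medium and nucleofected with anti-KRIT1 siRNA, alone or together with cDNA for WT or L717,721A KRIT1. Phospho-myosin light chain was then assessed by immunoblotting.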

Chain of KRIT1 FERM domain (O00522 420-734 limits assumed): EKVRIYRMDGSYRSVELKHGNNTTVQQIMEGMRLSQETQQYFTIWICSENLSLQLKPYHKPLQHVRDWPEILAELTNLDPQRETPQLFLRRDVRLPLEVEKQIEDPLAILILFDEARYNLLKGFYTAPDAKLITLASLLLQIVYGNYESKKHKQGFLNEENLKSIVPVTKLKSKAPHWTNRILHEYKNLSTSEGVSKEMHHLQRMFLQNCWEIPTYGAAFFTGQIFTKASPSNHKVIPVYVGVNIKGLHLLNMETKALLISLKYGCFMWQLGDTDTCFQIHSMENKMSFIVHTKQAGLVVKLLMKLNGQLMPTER

Substance: 5′-TTGAAGTCTCACTTTTGTCTCCATG-3′ (morpholino, further chemistry not given here) [San MO]
heart dilation, zebrafish embryos (zebrafish embryos): 95%

KRIT1 binding (KRIT1 FERM domain): no effect on KRIT1 binding
Substance: HEG1 C26 NAFA (SRHSCIFPGQYAPSAISDESRRRDYF; not fully specified)

Substance: KRIT1: HA-tagged full-length wild-type human KRIT1 expressed in HUVECs
localization at EC-cell junctions (HUVEC): localized at EC–cell junctions | effect on increased myosin light chain phosphorylation caused by KRIT1 silencing (HUVECs): reversed this effect
